ChEMBL document CHEMBL3132746, “Development of CBAP-BPyne, a probe for γ-secretase and presenilinase” (Medchemcomm, 2014)
pIC50: −log10 of the molar value. Calls of active or inactive are those of the source. The calls are words filed in the database; no cut-off is given here.

Legend:
[1] = target: Presenilin-1 (Homo sapiens) (UniProt P49768); assay: Inhibition of PS1 PSase activity in human HeLa cells assessed as accumulation of full length protein at 1 to 10 uM after 4 days by Western blot analysis; format: cell-based
How it was run: (§1)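 HeLa cells treated 4 days at 1, 3 or 10 µM, with DMSO vehicle as control. Lysis in RIPA buffer; 15 µg lysate run on 12% Bis-Tris gel in MES buffer. Western blot with anti PS1-NTF antibody, scoring full-length PS1 and PS1-NTF bands.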

[2] = target: Gamma-secretase; assay: Inhibition of gamma-secretase (unknown origin) using APP substrate assessed as amyloid-beta40 production; format: protein-complex assay, Homo sapiens
[3] = target: Presenilin-1 (Homo sapiens) (UniProt P49768); assay: Inhibition of PS1 PSase activity in human HeLa cells assessed as complete depletion of PS1-NTF protein at 1 to 10 uM after 4 days by Western blot analysis relative to control; format: cell-based; how it was run: as §1
[4] = target: Gamma-secretase; assay: Inhibition of gamma-secretase (unknown origin) using Notch1 substrate assessed as Notch1-NICD production; format: protein-complex assay, Homo sapiens
[5] = system: HeLa; assay: Binding affinity to Signal peptide peptidase in human HeLa cell membrane by photolabelling assay; format: cell membranes
How it was run: (§2)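 Photolabelling: 600 µg HeLa cell membrane diluted in PBS, preincubated with 2 µM CBAP or vehicle for 15 min at 37 °C. Then 20 nM probe for 1 h at 37 °C and UV irradiation (350 nm) for 45 min. Membranes pelleted and clicked to biotin azide (1 h, RT). Streptavidin pull-down overnight at 4 °C, biotin elution, Western blot with the relevant subunit antibody.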

[6] = target: Nicastrin (Homo sapiens) (UniProt Q92542); assay: Binding affinity to nicastrin in human HeLa cell membrane by photolabelling assay; format: cell membranes; how it was run: as §2
Sequence of Nicastrin (Homo sapiens) (Q92542 whole entry): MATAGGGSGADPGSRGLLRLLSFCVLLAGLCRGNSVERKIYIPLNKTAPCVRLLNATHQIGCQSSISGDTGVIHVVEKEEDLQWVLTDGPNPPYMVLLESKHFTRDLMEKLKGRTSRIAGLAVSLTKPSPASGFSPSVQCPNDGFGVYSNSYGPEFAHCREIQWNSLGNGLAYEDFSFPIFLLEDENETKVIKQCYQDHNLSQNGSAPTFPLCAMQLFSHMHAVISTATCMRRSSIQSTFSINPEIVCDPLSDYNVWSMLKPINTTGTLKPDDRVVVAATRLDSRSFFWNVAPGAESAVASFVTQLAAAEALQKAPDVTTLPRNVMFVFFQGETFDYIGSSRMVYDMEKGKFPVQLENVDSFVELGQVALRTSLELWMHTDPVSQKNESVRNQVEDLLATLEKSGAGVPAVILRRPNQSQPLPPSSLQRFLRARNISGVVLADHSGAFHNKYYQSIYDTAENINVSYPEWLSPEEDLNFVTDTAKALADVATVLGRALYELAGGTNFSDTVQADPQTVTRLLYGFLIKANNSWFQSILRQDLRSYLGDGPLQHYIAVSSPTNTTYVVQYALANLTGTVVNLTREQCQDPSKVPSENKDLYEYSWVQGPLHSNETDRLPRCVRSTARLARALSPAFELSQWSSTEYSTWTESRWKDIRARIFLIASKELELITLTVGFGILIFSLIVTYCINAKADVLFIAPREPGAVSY

[7] = target: Gamma-secretase subunit PEN-2 (Homo sapiens) (UniProt Q9NZ42); assay: Binding affinity to Pen-2 in human HeLa cell membrane by photolabelling assay; format: cell membranes; how it was run: as §2
Sequence of Gamma-secretase subunit PEN-2 (Homo sapiens) (Q9NZ42 whole entry): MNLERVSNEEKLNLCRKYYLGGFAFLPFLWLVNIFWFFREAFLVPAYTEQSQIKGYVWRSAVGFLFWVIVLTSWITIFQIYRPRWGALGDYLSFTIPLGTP

[8] = target: Presenilin-1 (Homo sapiens) (UniProt P49768); assay: Binding affinity to PS1-CTF in human HeLa cell membrane by photolabelling assay; format: cell membranes; how it was run: as §2
[9] = target: Presenilin-1 (Homo sapiens) (UniProt P49768); assay: Binding affinity to PS1-NTF in human HeLa cell membrane by photolabelling assay; format: cell membranes; how it was run: as §2
[10] = system: HeLa; assay: Binding affinity to Aph-1 in human HeLa cell membrane by photolabelling assay; format: cell membranes; how it was run: as §2
[11] = target: Gamma-secretase; assay: Inhibition of gamma-secretase (unknown origin) expressed in CHO cells transfected with APP assessed as amyloid-beta42 production by cell based assay; parameters: species or system Homo sapiens

inhibition [1]	pIC50 [2]	inhibition [3]	pIC50 [4]	Activity [6]	Activity [7]	Activity [8]	Activity [9]	pIC50 [11]	Structure (SMILES)	Activity [5]	Activity [10]
inactive	–	–	–	–	–	–	–	–	CC(C)C[C@H](NC(=O)[C@H](Cc1ccccc1)C[C@@H](O)[C@H](Cc1ccccc1)NC(=O)OC(C)(C)C)C(=O)N[C@@H](Cc1ccccc1)C(N)=O	–	–
Active	9.15	Active	9.25	inactive	inactive	inactive	Active	7.55	C[C@H](NC(=O)[C@H](Cc1ccccc1)C[C@@H](O)[C@H](Cc1ccccc1)NC(=O)OC(C)(C)C)C(=O)N[C@@H]1N=C(C2CCCCC2)c2ccccc2NC1=O	Active	inactive
Active	9.04	–	9.00	inactive	inactive	inactive	Active	7.70	C#CCOc1ccc(C(=O)c2ccc(C(=O)N[C@@H](Cc3ccccc3)[C@H](O)C[C@@H](Cc3ccccc3)C(=O)N[C@@H](C)C(=O)N[C@@H]3N=C(C4CCCCC4)c4ccccc4NC3=O)cc2)cc1	Active	inactive
